Reference: ChEMBL document CHEMBL1828498, “Identification and characterization of a novel integrin-linked kinase inhibitor” (J Med Chem, 2011)
Active and inactive are the calls of the source. The rule behind the calls is not given here.

Columns and labels:
[1] = biological target: Rapamycin-insensitive companion of mTOR (Homo sapiens) (UniProt Q6R327); experiment: Inhibition of mTORC2 in human MDA-MB-231 cells assessed as SGK1 phosphorylation by Western blot analysis; format: cell-based
In short: (§1)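 Cells exposed 24 h in 5% FBS medium, final DMSO 0.1%; lysed in 1% SDS/10 mM EDTA/50 mM Tris pH 8.1, equal protein on SDS-PAGE, nitrocellulose, primary antibody 1:1000 at 4°C for 2 h, HRP secondary 1:5000, ECL detection; blots representative of three independent experiments.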

[2] = biological target: Receptor-type tyrosine-protein kinase FLT3 (Homo sapiens) (UniProt P36888); experiment: Inhibition of Flt3 at 5 uM assessed as remaining activity
Chain of Receptor-type tyrosine-protein kinase FLT3 (Homo sapiens) (P36888 whole entry): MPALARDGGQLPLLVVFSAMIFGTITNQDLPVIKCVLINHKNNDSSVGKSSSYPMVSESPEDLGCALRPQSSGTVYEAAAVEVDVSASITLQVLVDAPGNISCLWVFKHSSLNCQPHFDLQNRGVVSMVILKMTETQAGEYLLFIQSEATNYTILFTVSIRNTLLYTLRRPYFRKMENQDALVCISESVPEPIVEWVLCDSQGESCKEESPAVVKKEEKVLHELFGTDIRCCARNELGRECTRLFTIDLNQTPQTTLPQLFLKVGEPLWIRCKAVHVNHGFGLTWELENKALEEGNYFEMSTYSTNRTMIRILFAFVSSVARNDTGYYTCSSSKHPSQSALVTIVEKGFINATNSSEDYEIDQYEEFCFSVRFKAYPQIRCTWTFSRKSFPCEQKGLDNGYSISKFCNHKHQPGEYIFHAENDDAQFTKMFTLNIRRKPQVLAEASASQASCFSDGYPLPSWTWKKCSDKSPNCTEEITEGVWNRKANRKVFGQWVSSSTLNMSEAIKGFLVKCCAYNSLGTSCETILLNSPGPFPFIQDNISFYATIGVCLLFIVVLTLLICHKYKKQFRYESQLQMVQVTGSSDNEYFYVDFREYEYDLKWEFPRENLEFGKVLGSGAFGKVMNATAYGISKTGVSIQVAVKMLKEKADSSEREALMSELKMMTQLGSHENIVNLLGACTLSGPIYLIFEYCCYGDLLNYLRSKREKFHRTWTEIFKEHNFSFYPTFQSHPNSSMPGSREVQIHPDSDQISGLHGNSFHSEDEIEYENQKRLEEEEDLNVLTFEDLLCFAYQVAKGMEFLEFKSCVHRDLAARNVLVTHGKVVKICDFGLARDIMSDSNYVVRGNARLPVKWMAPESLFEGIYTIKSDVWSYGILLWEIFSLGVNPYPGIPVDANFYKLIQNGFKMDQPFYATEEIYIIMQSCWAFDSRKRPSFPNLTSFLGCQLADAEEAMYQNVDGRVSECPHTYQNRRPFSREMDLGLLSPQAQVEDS
In short: (§2)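 Panel of 20 recombinant kinases, profiled by a commercial vendor.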

Mus musculus [3] = experiment: Inhibition of phosphorylation of Thr-308-Akt in human PC3 cells xenografted nude mouse tumor lysate at 25 mg/kg, po administered for 35 days by Western blot analysis; format: functional, organism-based; design: dose 25 mg/kg; settings: Neoplasm, PC-3
In short: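 Tumors harvested at terminal sacrifice after 35 days of daily oral dosing, snap-frozen and stored at -80°C; lysates immunoblotted, three representative tumors per group.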

[4] = biological target: Hepatocyte growth factor receptor (Homo sapiens) (UniProt P08581); experiment: Inhibition of Met at 5 uM assessed as remaining activity; in short: as §2
[5] = biological target: Tyrosine-protein kinase JAK3 (Homo sapiens) (UniProt P52333); experiment: Inhibition of Jak3 at 5 uM assessed as remaining activity; in short: as §2
Chain of Tyrosine-protein kinase JAK3 (Homo sapiens) (P52333 whole entry): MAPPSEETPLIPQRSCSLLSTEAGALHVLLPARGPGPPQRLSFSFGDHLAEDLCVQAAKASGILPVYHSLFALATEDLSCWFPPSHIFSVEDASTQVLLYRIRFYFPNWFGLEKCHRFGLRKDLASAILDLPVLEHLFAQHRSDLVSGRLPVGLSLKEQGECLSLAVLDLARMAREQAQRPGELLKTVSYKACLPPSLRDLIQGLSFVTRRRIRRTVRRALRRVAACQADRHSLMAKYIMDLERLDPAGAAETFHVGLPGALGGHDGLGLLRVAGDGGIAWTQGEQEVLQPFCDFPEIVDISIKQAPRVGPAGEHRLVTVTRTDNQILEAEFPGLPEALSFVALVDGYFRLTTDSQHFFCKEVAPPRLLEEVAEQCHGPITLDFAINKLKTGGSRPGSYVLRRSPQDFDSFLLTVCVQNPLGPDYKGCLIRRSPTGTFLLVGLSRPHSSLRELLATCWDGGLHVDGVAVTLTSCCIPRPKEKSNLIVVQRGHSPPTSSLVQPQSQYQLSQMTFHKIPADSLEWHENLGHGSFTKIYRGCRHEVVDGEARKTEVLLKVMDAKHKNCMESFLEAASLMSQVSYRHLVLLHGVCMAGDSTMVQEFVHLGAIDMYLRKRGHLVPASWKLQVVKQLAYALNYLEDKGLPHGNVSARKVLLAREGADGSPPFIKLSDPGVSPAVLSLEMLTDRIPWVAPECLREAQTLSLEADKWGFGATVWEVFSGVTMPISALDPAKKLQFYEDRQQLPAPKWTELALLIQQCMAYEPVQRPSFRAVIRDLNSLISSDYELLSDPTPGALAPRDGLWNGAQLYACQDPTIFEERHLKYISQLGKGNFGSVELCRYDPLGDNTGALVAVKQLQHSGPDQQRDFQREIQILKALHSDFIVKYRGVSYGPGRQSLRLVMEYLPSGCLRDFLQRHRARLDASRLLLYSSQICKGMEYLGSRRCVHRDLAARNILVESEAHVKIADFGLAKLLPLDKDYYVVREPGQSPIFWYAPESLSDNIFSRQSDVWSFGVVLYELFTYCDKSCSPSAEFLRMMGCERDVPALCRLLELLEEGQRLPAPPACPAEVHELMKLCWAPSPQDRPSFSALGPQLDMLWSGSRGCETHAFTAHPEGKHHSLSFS

PC-3 [6] = experiment: Reduction in HER2 mRNA expression in human PC3 cells after 24 hrs by RT-PCR analysis; format: functional, cell-based
In short: (§3)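 PC-3, PC-3/CA-ILK, SKBR3 and SKBR3/CA-ILK cells treated 24 h in 5% FBS medium; total RNA from 1 × 10^6 cells by Trizol, 1 μg reverse-transcribed, then PCR with gene-specific primers and β-actin reference.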

[7] = biological target: T1, 3-phosphoinositide-dependent protein kinase 1 (Homo sapiens) (UniProt O15530); experiment: Inhibition of PDK2 in human MDA-MB-231 cells assessed as Akt Thr-308 dephosphorylation by Western blot analysis; format: functional, cell-based; in short: as §1
T1 sequence (whole entry): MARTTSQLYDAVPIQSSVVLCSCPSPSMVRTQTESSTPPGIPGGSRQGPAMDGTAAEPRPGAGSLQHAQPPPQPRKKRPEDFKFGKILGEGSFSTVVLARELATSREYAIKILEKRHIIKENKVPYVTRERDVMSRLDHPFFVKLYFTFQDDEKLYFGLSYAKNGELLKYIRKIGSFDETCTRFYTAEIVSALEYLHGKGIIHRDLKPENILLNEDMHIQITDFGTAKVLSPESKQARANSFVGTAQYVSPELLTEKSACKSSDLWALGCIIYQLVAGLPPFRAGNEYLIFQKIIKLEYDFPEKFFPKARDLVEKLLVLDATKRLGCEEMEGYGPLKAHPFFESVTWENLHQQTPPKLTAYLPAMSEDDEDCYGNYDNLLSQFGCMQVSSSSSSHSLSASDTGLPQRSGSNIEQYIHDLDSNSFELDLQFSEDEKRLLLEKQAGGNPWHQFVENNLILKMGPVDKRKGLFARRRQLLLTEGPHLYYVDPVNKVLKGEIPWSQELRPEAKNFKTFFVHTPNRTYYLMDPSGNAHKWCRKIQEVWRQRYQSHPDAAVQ

SK-BR-3 [8] = experiment: Reduction in YB-1 concentration in human SKBR3 cells after 24 hrs by Western blot analysis; format: functional, cell-based
In short: (§4)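 PC-3 versus stable PC-3/CA-ILK, or SKBR3 versus transient SKBR3/CA-ILK (electroporation, used 48 h after), treated 24 h in 5% FBS medium; immunoblotting with ECL; representative of three experiments.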

PC-3 [9] = experiment: Reduction in YB-1 mRNA expression in human PC3 cells after 24 hrs by RT-PCR analysis; format: functional, cell-based; in short: as §3
[10] = test system: 3-phosphoinositide dependent protein kinase-2, PDK2; experiment: Inhibition of PDK2 in human PC3 cells assessed as Akt Ser-473 dephosphorylation by Western blot analysis; format: functional, cell-based; settings: PC-3; in short: as §1
Mus musculus [11] = experiment: Decrease in phosphorylation of MLC in human PC3 cells xenografted nude mouse tumor lysate at 25 mg/kg, po administered for 35 days by Western blot analysis; format: functional, organism-based; design: dose 25 mg/kg; settings: Neoplasm, PC-3
In short: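 Male NCr athymic nude mice, 5–7 weeks, with s.c. PC-3 xenografts (0.5 × 10^6 cells in 50% Matrigel), dosed by oral gavage once daily for 35 days. Vehicle 0.5% methylcellulose, 0.1% Tween 80 in water, 10 μL/g. Tumors snap-frozen at sacrifice; three tumors per group immunoblotted.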

PC-3 [12] = experiment: Induction of apoptosis in human PC3 cells assessed as late apoptotic cells at 1 uM by annexin V/PI staining (reference value: 9.8%); format: functional
PC-3 [13] = experiment: Suppression of tumor growth in human PC3 cells xenografted in nude mouse at 50 mg/kg/day, po administered for 35 days relative to control; format: functional
In short: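 Male NCr athymic nude mice, s.c. 0.5 × 10^6 PC-3 cells in 50% Matrigel; established tumors randomized (n=6) to daily oral gavage in 0.5% methylcellulose/0.1% Tween 80 in water, 10 μL/g, 35 days; weekly caliper volume = width² × length × 0.52; mean ± SEM, ANOVA or t-test.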

SK-BR-3 [14] = experiment: Reduction in EGFR concentration in human SKBR3 cells expressing constitutively active ILK after 24 hrs by Western blot analysis; format: functional, cell-based; in short: as §4
SK-BR-3 [15] = experiment: Reduction in HER2 mRNA expression in human SKBR3 cells after 24 hrs by RT-PCR analysis; format: functional, cell-based; in short: as §3
PC-3 [16] = experiment: Induction of apoptosis in human PC3 cells up to 2 uM after 48 hrs by flow cytometry; format: functional, cell-based
[17] = biological target: Focal adhesion kinase 1 (Homo sapiens) (UniProt Q05397); experiment: Inhibition of FAK in human PC3 cells assessed as decrease in auto-phosphorylation at Tyr-397 by Western blot analysis; format: cell-based; settings: PC-3
Chain of Focal adhesion kinase 1 (Homo sapiens) (Q05397 2-1052 limits assumed): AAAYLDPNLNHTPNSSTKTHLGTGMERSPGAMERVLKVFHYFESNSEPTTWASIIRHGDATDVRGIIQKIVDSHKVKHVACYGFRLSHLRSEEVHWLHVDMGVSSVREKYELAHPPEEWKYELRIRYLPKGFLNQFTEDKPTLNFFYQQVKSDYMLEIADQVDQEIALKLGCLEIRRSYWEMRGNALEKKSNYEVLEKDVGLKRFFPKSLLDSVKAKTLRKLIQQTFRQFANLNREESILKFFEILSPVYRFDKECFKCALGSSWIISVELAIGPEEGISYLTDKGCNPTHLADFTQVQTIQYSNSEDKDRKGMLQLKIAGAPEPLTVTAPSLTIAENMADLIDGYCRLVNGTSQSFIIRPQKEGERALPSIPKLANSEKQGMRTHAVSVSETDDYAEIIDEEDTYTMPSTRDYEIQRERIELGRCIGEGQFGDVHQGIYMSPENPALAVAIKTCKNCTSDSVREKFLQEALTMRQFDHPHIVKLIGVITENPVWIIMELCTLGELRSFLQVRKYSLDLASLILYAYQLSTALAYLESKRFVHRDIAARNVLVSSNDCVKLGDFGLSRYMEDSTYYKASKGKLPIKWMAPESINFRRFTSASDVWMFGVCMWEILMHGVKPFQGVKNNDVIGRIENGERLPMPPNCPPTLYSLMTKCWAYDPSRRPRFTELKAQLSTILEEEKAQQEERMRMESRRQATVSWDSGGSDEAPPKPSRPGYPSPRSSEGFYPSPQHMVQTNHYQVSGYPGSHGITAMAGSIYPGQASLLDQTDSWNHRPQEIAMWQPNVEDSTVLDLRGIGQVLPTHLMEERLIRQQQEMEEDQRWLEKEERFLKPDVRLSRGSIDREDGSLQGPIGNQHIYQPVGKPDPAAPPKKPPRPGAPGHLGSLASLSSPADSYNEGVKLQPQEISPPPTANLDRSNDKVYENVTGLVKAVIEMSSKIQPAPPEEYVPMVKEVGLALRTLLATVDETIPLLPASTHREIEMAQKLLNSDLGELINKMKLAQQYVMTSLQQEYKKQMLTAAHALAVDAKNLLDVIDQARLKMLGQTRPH
In short: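 PC-3 cells exposed to graded concentrations for 24 h in 5% FBS medium. Immunoblotting for phospho-Tyr397-FAK, ERK1/2, p38 and JNK. Lysis in 1% SDS buffer, primary antibody 1:1000 at 4°C for 2 h, ECL. Three independent experiments.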

Chain of Rapamycin-insensitive companion of mTOR (Homo sapiens) (Q6R327 whole entry): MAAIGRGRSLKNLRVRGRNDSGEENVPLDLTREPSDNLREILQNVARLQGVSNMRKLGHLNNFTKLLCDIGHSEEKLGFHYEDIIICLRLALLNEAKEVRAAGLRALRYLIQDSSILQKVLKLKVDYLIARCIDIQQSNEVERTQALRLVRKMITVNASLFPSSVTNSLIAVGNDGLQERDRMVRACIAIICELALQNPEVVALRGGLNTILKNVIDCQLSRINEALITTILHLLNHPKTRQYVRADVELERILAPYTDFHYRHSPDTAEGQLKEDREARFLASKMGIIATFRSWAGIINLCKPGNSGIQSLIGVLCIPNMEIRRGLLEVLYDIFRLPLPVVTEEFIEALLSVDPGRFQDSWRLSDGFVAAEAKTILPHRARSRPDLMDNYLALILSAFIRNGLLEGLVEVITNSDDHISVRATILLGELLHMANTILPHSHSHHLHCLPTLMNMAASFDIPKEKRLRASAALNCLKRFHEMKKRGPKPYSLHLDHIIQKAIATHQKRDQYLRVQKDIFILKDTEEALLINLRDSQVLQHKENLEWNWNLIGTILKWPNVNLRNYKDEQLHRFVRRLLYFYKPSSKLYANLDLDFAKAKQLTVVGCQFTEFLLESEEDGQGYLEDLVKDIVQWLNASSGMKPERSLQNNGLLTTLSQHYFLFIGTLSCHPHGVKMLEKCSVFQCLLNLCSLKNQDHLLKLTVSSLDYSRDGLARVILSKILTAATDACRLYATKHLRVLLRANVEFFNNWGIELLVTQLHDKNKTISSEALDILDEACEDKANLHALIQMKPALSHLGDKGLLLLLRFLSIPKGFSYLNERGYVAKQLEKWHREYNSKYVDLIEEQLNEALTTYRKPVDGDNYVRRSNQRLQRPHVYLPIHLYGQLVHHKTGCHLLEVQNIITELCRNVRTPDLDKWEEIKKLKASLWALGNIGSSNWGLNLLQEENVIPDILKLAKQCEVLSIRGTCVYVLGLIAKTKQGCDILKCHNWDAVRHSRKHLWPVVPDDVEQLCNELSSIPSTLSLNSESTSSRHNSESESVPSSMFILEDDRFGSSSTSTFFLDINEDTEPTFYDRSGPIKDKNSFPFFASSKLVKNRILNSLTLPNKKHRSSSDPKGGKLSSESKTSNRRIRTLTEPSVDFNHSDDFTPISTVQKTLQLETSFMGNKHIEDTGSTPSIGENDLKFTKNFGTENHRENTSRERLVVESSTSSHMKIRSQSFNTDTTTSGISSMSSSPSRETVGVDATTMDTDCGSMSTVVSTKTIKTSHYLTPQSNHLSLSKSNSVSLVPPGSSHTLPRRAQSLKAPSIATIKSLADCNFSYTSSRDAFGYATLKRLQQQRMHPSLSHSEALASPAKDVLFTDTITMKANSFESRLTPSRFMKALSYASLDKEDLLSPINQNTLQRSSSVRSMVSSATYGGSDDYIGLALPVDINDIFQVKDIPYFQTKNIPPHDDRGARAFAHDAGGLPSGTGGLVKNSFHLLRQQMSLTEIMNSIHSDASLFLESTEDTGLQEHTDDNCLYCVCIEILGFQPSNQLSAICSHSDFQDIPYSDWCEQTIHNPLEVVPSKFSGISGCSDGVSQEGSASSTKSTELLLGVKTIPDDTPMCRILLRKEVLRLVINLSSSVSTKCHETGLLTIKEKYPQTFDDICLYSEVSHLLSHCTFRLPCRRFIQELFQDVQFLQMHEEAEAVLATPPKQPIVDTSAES

inhibition [1]: inactive | Activity [2]: 66% | Activity [4]: 110% | Activity [5]: 128% | inhibition [7]: inactive | inhibition [17]: inactive
SMILES: CNC(=O)CCc1cc(-c2ccc(-c3ccc(C(F)(F)F)cc3)cc2)n(-c2ccc(N3CCNCC3)cc2)n1
Activity (Mus musculus [3]): inactive | Activity (PC-3 [6]): Dose-dependent effect | Activity (SK-BR-3 [8]): Dose-dependent effect | Activity (PC-3 [9]): Dose-dependent effect | inhibition [10]: Dose-dependent effect | Activity (Mus musculus [11]): Active | Activity (PC-3 [12]): 10.1% | Activity (PC-3 [13]): 62% | Activity (SK-BR-3 [14]): inactive | Activity (SK-BR-3 [15]): Dose-dependent effect | Activity (PC-3 [16]): inactive
